In test [1] the target is T1, C5a anaphylatoxin chemotactic receptor 1 (Homo sapiens, UniProt P21730).
T1 sequence (P21730 whole entry): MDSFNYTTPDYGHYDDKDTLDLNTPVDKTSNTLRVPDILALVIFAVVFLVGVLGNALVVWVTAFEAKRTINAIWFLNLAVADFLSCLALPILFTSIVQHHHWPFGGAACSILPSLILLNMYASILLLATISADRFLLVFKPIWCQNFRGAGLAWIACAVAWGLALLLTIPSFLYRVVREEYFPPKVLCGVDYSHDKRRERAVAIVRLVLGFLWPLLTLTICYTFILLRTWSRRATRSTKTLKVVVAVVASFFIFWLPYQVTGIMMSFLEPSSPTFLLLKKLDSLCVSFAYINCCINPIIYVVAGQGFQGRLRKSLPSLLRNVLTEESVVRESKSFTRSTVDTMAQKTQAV
Put plainly: (§1) Inhibition of binding of [125I]C5a to human polymorphonuclear leukocyte C5a receptor. The method, boiled down:
(§2)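 Competition binding on fresh human PMNs (0.2 × 10⁶) with [¹²⁵I]C5a (~50 pM). Buffer: 50 mM HEPES, 1 mM CaCl₂, 5 mM MgCl₂, 0.5% BSA, 0.1% bacitracin, 100 μM PMSF. Incubated 60 min at 4 °C, then filtered, washed and γ-counted. Nonspecific binding defined with 1 mM peptide or 100 nM C5a.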

Test [2] deals with T1, C5a anaphylatoxin chemotactic receptor 1. The test is described as §1. The method, boiled down: as §2
This is another data set of the same source.

Test [3] is filed under the species Homo sapiens. Put plainly: (§3) Concentration of peptide resulting in 50% inhibition of C5a (100 nM) causing the release of MPO from polymorphonuclear leukocytes. It is filed as functional, organism-based. The method, boiled down:
(§4)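 Freshly isolated human PMNs primed with cytochalasin B (10 µg/mL, 10 min, 37 °C). Cells (4 × 10⁶/mL) preincubated 10 min at 37 °C with peptide in Hank's balanced salt solution with 0.1% gelatin. Challenged with C5a (100 nM) for 10 min. Myeloperoxidase read-out: pH 6.8 phosphate buffer, dimethoxybenzidine/H₂O₂, stopped at 20 min with sodium azide. A450 corrected for no-peptide controls.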

Test [4] is filed under the species Homo sapiens. Described as §3. It is filed as functional, organism-based. The method, boiled down:
as §4
This is another data set of the same source.

In test [5] the target is T1, C5a anaphylatoxin chemotactic receptor 1. Put plainly: (§5) Inhibition of binding of [125I]C5a to human polymorphonuclear leukocyte(PMN) C5a anaphylatoxin chemotactic receptor. In a few lines: (§6)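 Competition binding on freshly isolated whole human PMNs (0.2 × 10⁶/well) against ~50 pM [125I]C5a, with unlabeled peptide or recombinant human C5a as competitor. Buffer: 50 mM HEPES, 1 mM CaCl2, 5 mM MgCl2, 0.5% BSA, 0.1% bacitracin, 100 μM PMSF. Incubated 60 min at 4 °C, then filtered, washed once and gamma-counted. Nonspecific binding set with 1 mM peptide or 100 nM C5a.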

Test [6] has the same target. The test is described as §5. The method, boiled down: as §6
This is another data set of the same source.

As for `C[C@H](N)C(=O)N[C@@H](CCCCN)C(=O)N1CCCC1C(=O)N[C@H](CC1CCCCC1)C(=O)N[C@@H](Cc1c[nH]c2ccccc12)C(=O)N[C@H](CCCN=C(N)N)C(=O)O` (single isomer, unassigned), the IC50 in test [1] and in test [2] was greater than 1000 µM each time.

On to `CN[C@@H](Cc1ccccc1)C(=O)N[C@@H](CCCCN)C(=O)N1CCCC1C(=O)N[C@H](CC1CCCCC1)C(=O)N[C@@H](Cc1c[nH]c2ccccc12)C(=O)N[C@@H](CCCN=C(N)N)C(=O)O` (single isomer, unassigned), for which the IC50 in test [3] was 2 µM; in test [4], 1.95 µM.

As for `NCCCC[C@H](NC(=O)[C@@H](N)Cc1ccccc1)C(=O)N[C@@H](Cc1ccccc1)C(=O)N[C@@H](CCCCN)C(=O)N1CCC[C@H]1C(=O)N[C@H](CC1CCCCC1)C(=O)N[C@@H](Cc1c[nH]c2ccccc12)C(=O)N[C@H](CCCN=C(N)N)C(=O)O`, the IC50 is 0.5 µM in test [3], 4.6 µM in test [1], 4.57 µM in test [2] and 0.501 µM in test [4].

For the molecule `CC(=O)N[C@@H](Cc1ccccc1)C(=O)N[C@@H](CCCCN)C(=O)N1CCCC1C(=O)N[C@H](CC1CCCCC1)C(=O)N[C@@H](CC1c2ccccc2-c2ccccc21)C(=O)N[C@H](CCCN=C(N)N)C(=O)O` (single isomer, unassigned; 16a), the half-maximal inhibitory concentration (IC50) in test [1] is 51 µM; in test [2], greater than 51.3 µM.

`CC(C)[C@H](NC(=O)[C@H](CO)NC(=O)[C@H](Cc1c[nH]cn1)NC(=O)[C@H](CCCCN)NC(=O)[C@H](Cc1ccc(O)cc1)NC(=O)[C@@H](N)CCCCN)C(=O)N[C@H](C(=O)N[C@@H](CCCCN)C(=O)N[C@@H](CCCCN)C(=O)NCCCCC(=O)N[C@@H](Cc1ccccc1)C(=O)N[C@@H](CCCCN)C(=O)N1CCC[C@H]1C(=O)N[C@H](CC1CCCCC1)C(=O)N[C@@H](Cc1c[nH]c2ccccc12)C(=O)N[C@H](CCCN=C(N)N)C(=O)O)C(C)C`: the half-inhibitory concentration (IC50) in test [3] is 0.2 µM; in test [1] it was 1.2 µM; in test [2] it was 1.23 µM; in test [4] it was 0.245 µM.

For `NC(N)=NCCC[C@@H](NC(=O)[C@H](Cc1c[nH]c2ccccc12)NC(=O)[C@@H](CC1CCCCC1)NC(=O)C1CCCN1C(=O)[C@H](Cc1c[nH]c2ccccc12)NC(=O)[C@@H](N)Cc1ccccc1)C(=O)O` (single isomer, unassigned), the 50% inhibitory concentration (IC50) in test [5] is 5.9 µM; in test [3] it was 0.3 µM; in test [6] it was 5.89 µM; in test [4], 0.316 µM.

With `CC(=O)N[C@@H](Cc1ccccc1)C(=O)N[C@@H](CCCCN)C(=O)N1CCCC1C(=O)N[C@H](CC1CCCCC1)C(=O)N[C@@H](Cc1c[nH]c2ccccc12)C(=O)N[C@H](CCCN=C(N)N)C(=O)O` (single isomer, unassigned), the IC50 was 4.8 µM in test [1] and 4.79 µM in test [2].

For the molecule `CC(=O)N[C@@H](Cc1ccccc1)C(=O)N[C@@H](CCCCN)C(=O)N1CCCC1C(=O)N[C@H](CC1CCCCC1)C(=O)N[C@@H](CC1c2ccccc2-c2ccccc21)C(=O)N[C@H](CCCN=C(N)N)C(=O)O` (single isomer, unassigned; 16b), the concentration for half-maximal inhibition (IC50) in test [1] is 116 µM; in test [2], greater than 115 µM.

Regarding `CCCC[C@H](NC(=O)[C@H](Cc1ccccc1)NC(C)=O)C(=O)N1CCCC1C(=O)N[C@H](CC1CCCCC1)C(=O)N[C@@H](Cc1c[nH]c2ccccc12)C(=O)N[C@H](CCCN=C(N)N)C(=O)O` (single isomer, unassigned), the 50% inhibitory concentration (IC50) in test [3] was 1.4 µM; in test [1], 3.6 µM; in test [2], 3.55 µM; in test [4], 1.41 µM.

As to `C[C@H](NC(=O)[C@@H](N)Cc1ccccc1)C(=O)N1CCCC1C(=O)N[C@H](CC1CCCCC1)C(=O)N[C@@H](Cc1c[nH]c2ccccc12)C(=O)N[C@H](CCCN=C(N)N)C(=O)O` (single isomer, unassigned), the IC50 in test [3] is 3.7 µM; in test [1] it was 9 µM; in test [2] it was 9.12 µM; in test [4], 3.63 µM.

For the molecule `NCCCC[C@H](NC(=O)[C@@H](N)Cc1ccccc1)C(=O)N1CCCC1C(=O)N[C@H](CC1CCCCC1)C(=O)N[C@@H](Cc1c[nH]c2ccccc12)C(=O)N[C@H](CCCN=C(N)N)C(=O)O` (single isomer, unassigned), the IC50 in test [3] was 6.8 µM; in test [1], 2 µM; in test [2], 1.95 µM; in test [4], 6.76 µM.

Consider `N=C(N)NCCC[C@H]1NC(=O)[C@H](Cc2c[nH]c3ccccc23)NC(=O)[C@@H](CC2CCCCC2)NC(=O)[C@@H]2CCCN2C(=O)[C@H](Cc2c[nH]c3ccccc23)NC(=O)[C@H](Cc2ccccc2)NC1=O`, for which the IC50 in test [2] is greater than 42.7 µM.

As for `CN[C@@H](Cc1ccccc1)C(=O)N[C@@H](CCCCN)C(=O)N1CCCC1C(=O)N[C@H](CC1CCCCC1)C(=O)N[C@@H](Cc1c[nH]c2ccccc12)C(=O)N[C@H](CCCN=C(N)N)C(=O)O` (single isomer, unassigned), the IC50 in test [3] was 0.1 µM; in test [4] it was 0.107 µM.

Consider `CN1C(=O)[C@@H](CCCN=C(N)N)NC(=O)[C@H](Cc2c[nH]c3ccccc23)NC(=O)[C@@H](CC2CCCCC2)NC(=O)[C@@H]2CCCN2C(=O)[C@H](Cc2c[nH]c3ccccc23)NC(=O)[C@@H]1Cc1ccccc1`, for which the IC50 in test [3] is 2.1 µM; in test [1], 3 µM; in test [2], 2.95 µM; in test [4] it was 1.51 µM.

Take `NCCCC[C@H](NC(=O)[C@H](Cc1ccccc1)NC(=O)[C@@H](N)CCCCN)C(=O)N1CCCC1C(=O)N[C@H](CC1CCCCC1)C(=O)N[C@@H](Cc1c[nH]c2ccccc12)C(=O)N[C@H](CCCN=C(N)N)C(=O)O` (single isomer, unassigned): the concentration for half-maximal inhibition (IC50) in test [3] was 0.3 µM; in test [1], 2.6 µM; in test [2], 2.63 µM; in test [4], 0.269 µM.

In the case of `CC(C)[C@H](NC(=O)[C@H](CO)NC(=O)[C@H](Cc1c[nH]cn1)NC(=O)[C@H](CCCCN)NC(=O)[C@H](Cc1ccc(O)cc1)NC(=O)[C@@H](N)CCCCN)C(=O)N[C@H](C(=O)N[C@@H](CCCCN)C(=O)N[C@@H](CCCCN)C(=O)NCCCCC(=O)NCC(=O)NCC(=O)NCC(=O)NCC(=O)N[C@@H](Cc1ccccc1)C(=O)N[C@@H](CCCCN)C(=O)N1CCC[C@H]1C(=O)N[C@H](CC1CCCCC1)C(=O)N[C@@H](Cc1c[nH]c2ccccc12)C(=O)N[C@H](CCCNC(=N)N)C(=O)O)C(C)C`, the IC50 is 0.07 µM in test [3], 0.2 µM in test [1], greater than 0.174 µM in test [2] and 0.0724 µM in test [4].

As for `CC(=O)N[C@@H](Cc1ccccc1)C(=O)N[C@@H](CCCN)C(=O)N1CCCC1C(=O)N[C@H](CC1CCCCC1)C(=O)N[C@@H](Cc1c[nH]c2ccccc12)C(=O)N[C@H](CCCN=C(N)N)C(=O)O` (single isomer, unassigned), the IC50 in test [3] is 0.2 µM; in test [1] it was 0.8 µM; in test [2], 0.794 µM; in test [4] it was 0.191 µM.

A word on the IC50: it is the midpoint of a concentration-inhibition curve.

(Values after ChEMBL document CHEMBL1132227, “Low-molecular-weight peptidic and cyclic antagonists of the receptor for the complement factor C5a” (J Med Chem, 1999).)
